Where “and” joins values, the source holds several entries; their conditions need not be identical. Equal values may be shown once.
tested on: Mycobacterium tuberculosis; experiment: Minimum inhibitory concentration against Mycobacterium tuberculosis H37Rv (ATCC 27294) in BACTEC 6A medium; format: functional
Procedure, shortened: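 M. tuberculosis H37Rv ATCC 27294 tested in the BACTEC 460 radiometric system in BACTEC 6A medium. Percent inhibition = 1 − (growth index of test sample / growth index of control) × 100. MIC taken as the lowest concentration inhibiting 99% of the inoculum.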

SMILES	MIC
Sc1nc(-c2cnccn2)no1	1600 µM and 288 µg/mL
NNC(=O)c1ccncc1 [ISONIAZID]	0.15 µM and 0.018 µg/mL
CC(C)(C)C(=O)OCn1c(-c2cnccn2)noc1=O	200 µM and 56 µg/mL
Oc1nc(-c2cccnc2)no1	> 1600 µM and > 261 µg/mL
CC(C)(C)C(=O)OCSc1nc(-c2cccnc2)no1	200 µM and 59 µg/mL
NC(=O)c1cnccn1 [PYRAZINAMIDE]	400 µM and 49 µg/mL
Oc1nc(-c2ccncc2)no1	> 1600 µM and > 261 µg/mL
Sc1nc(-c2ccncc2)no1	> 1600 µM and > 286 µg/mL
O=c1oc(-c2cccnc2)ns1	25 µM and 4.5 µg/mL
CC(C)(C)C(=O)OCn1c(-c2ccncc2)noc1=O	50 µM and 14 µg/mL
CC(C)(C)C(=O)OCn1nnnc1-c1cnccn1	50 µM and 13 µg/mL
Oc1nc(-c2cnccn2)no1	800 µM and 131 µg/mL
CC(C)(C)C(=O)OCn1c(-c2cccnc2)noc1=O	100 µM and 28 µg/mL
CC(C)(C)C(=O)OCSc1nc(-c2ccncc2)no1	200 µM and 59 µg/mL
O=c1oc(-c2cnccn2)ns1	25 µM and 4.5 µg/mL
Sc1nc(-c2cccnc2)no1	> 1600 µM and > 286 µg/mL
CC(C)(C)C(=O)OCSc1nc(-c2cnccn2)no1	400 µM and 118 µg/mL
O=c1oc(-c2ccncc2)ns1	50 µM and 9 µg/mL

From ChEMBL document CHEMBL1134471, “Antimycobacterial activity of substituted isosteres of pyridine- and pyrazinecarboxylic acids. 2” (2001)
